Compound activity: PubChem BioAssay, Broad Institute
IDH1 R132H inh – IDH1 R132H (human) inhibition. IDH1 R132H reductase, diaphorase/resazurin fluorescence, 60 min. inhibition, % at 10 µM. 70,000 compounds, 0.18% hits. AID 624101; in the data active = inhibition above about 34%;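 also: 0% = DMSO and 100% = no enzyme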
Target sequence (O75874 whole entry R132H): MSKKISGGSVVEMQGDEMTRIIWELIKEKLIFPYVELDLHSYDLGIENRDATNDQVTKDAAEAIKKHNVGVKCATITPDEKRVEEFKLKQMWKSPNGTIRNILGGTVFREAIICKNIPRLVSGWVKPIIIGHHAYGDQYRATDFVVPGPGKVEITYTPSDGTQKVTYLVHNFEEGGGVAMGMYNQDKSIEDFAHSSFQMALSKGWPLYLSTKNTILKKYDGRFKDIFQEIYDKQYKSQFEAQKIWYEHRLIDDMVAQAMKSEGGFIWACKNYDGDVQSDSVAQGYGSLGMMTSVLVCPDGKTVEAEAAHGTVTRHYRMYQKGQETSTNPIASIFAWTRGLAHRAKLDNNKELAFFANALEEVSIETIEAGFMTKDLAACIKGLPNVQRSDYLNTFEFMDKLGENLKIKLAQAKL
Pf Dd2 growth – inhibitors of Plasmodium falciparum Dd2 growth. P. falciparum Dd2 growth, SYBR Green, 72 h; active compounds read low. activity change, % at 10 µM. 94,000 compounds, 2.3% hits. AID 1159554; in the data active = activity change below about -80%
T cruzi growth – blocks T. cruzi growth in NIH3T3 culture; 77,000 compounds, 5.9% hits; inhibition, % at 8.34 µM; T. cruzi beta-gal in NIH3T3, GalScreen luminescence, 90 h;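 active = mean inhibition above about 93%, with at least 55% of replicates each passing it, limit read from the data, passing the limit was not always enough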
KDM4C inh – KDM4C (human) demethylase inhibition; Q9H3R0; GST-KDM4C 2-372, H3K9me3 peptide, LANCE TR-FRET; inhibition, % at 12.5 µM; 96,000 compounds, 0.15% hits;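 active = mean replicate inhibition above about 25%, with at least 55% of replicates also reaching it, limit read from the data, passing the limit was not always enough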
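Test system – GST-tagged GASC-1 (JMJD2C) catalytic fragment, aa 2-372 · Medium – HEPES buffer, pH 7.5, plus ascorbate · Reagent – H3K9me3 peptide with Fe(II)/2OG · Compound – one test concentration per compound · Timing – 30 min reaction, 60 min detection, RT · Technique – TR-FRET with Eu antibody and ULight streptavidin, EDTA stop · Read-out basis – inhibition from TR-FRET ratio decrease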
Active calls of the source: *; / = no result given; ! = a repeat was not active. A selection: hits, their analogues and other compounds. The true share with any hit is near 5.9%.

SMILES	IDH1 R132H inh	Pf Dd2 growth	T cruzi growth	KDM4C inh
CCCC#Cc1cnc2c(c1)C(=O)N([C@@H](C)CO)C[C@@H](C)[C@H](CN(C)C(=O)Nc1cc(F)ccc1F)O2	-0.3	-83.4*	/	-3.1
C[C@@H]1CN([C@@H](C)CO)C(=O)c2cc(NS(=O)(=O)c3cccs3)ccc2O[C@@H](C)CCCCO[C@H]1CN(C)C(=O)Nc1ccc(F)cc1	3.0	-80.8*	67.9	-0.9
CC(C)CC#Cc1ccc([C@@H]2[C@H](CO)N3CCCCN(S(=O)(=O)Cc4ccccc4)C[C@@H]23)cc1	/	-84.4*	93.3	-2.1
Cc1ccc(C)c(S(=O)(=O)/N=C(\c2ccccc2)N(C)C)c1	-0.5	/	/	/
C[C@@H]1CN([C@@H](C)CO)C(=O)c2cccc(NC(=O)CCCCCC(=O)Nc3ccccc3N)c2O[C@@H]1CN(C)Cc1ccc(Cl)c(Cl)c1	/	-92.6*	91.5	-2.0
COc1ccc(NC(=O)N(C)C[C@@H]2Oc3c(NC(=O)c4nc5ccccc5s4)cccc3C(=O)N([C@@H](C)CO)C[C@H]2C)cc1	0.3	-87.2*	23.5	-1.0
CO[C@@H]1CN(C)C(=O)c2cc(NC(=O)c3nc4ccccc4s3)ccc2OC[C@@H](C)N(Cc2ccncc2)C[C@H]1C	2.9	-86.8*	83.6	0.9
C[C@H](CO)N1C[C@H](C)[C@H](CN(C)Cc2ccc(C(=O)Nc3ccccc3N)cc2)OCCCC[C@H](C)Oc2ccc(NC(=O)C3CCCCC3)cc2C1=O	2.5	-92.5*	/	-1.5
CCCN(C)C[C@H]1Oc2ncc(C#Cc3ccc(OC)cc3)cc2C(=O)N([C@H](C)CO)C[C@H]1C	0.0	-84.0*	/	4.3
COC(=O)c1cc(OC)c(OC)cc1NC(=O)CSc1nc2ccccc2o1	0.3	/	/	/
COCC(=O)N1CCCCN2[C@H](CO)[C@@H](c3ccc(C#Cc4ccc(OC)cc4)cc3)[C@H]2C1	/	5.7	92.3	1.8
C[C@@H]1CN([C@H](C)CO)C(=O)c2cc(NS(=O)(=O)c3cccs3)ccc2O[C@@H]1CN(C)Cc1ccc(C(=O)Nc2ccccc2N)cc1	/	-87.1*	/	0.0
COc1ccc2c3c(n(C)c2c1)[C@@H](CO)N(S(=O)(=O)c1ccc(C)cc1)CC31CCN(C)CC1	/	-58.5	/	-0.4
C[C@H](CO)N1C[C@H](C)[C@H](CN(C)C(=O)Nc2cccc3ccccc23)Oc2ccc(NC(=O)Cc3cn(C)c4ccccc34)cc2CC1=O	-23.6	-84.9*	43.4	-0.9
Cc1noc(C)c1S(=O)(=O)N(C)C[C@@H]1OCCCC[C@H](C)Oc2ccc(NC(=O)C3CCCCC3)cc2C(=O)N([C@@H](C)CO)C[C@H]1C	-0.7	-82.8*	-7.6	-0.2
O=C(NO)c1ccc(C(=O)N/N=C/c2ccccc2O)cc1	-0.1	/	/	/
C[C@@H]1CN([C@@H](C)CO)C(=O)c2cccc(NC(=O)C3CC3)c2O[C@@H]1CN(C)C(=O)Nc1ccc2c(c1)OCO2	-1.3	-83.1*	18.9	-2.9
C[C@@H]1CN([C@H](C)CO)C(=O)c2cc(NC(=O)Nc3ccccc3)ccc2O[C@@H](C)CCCCO[C@H]1CN(C)S(=O)(=O)c1ccc(Cl)cc1	1.6	-81.3*	-5.6	-2.6
COc1cc(NC(=O)COc2ccccc2OC)cc(OC)c1	-1.2	/	/	/
C[C@@H]1CN([C@@H](C)CO)C(=O)c2c(c3ccccc3n2C)-c2ccccc2CO[C@H]1CN(C)Cc1ccc2c(c1)OCO2	/	-82.9*	/	-0.5
OC[C@H]1[C@H](c2ccccc2)C2(CN(Cc3ccccc3F)C2)N1Cc1ccccc1F	/	-93.5*	/	5.3
CCn1cc(CN(C)C(=S)Nc2cccc(C(C)=O)c2)c(C)n1	12.6	/	/	/
COc1ccc(CN2C[C@@H](C)[C@H](OC)CN(C)C(=O)c3cc(NC(=O)c4nc5ccccc5s4)ccc3OC[C@@H]2C)cc1	0.0	-70.9	/	-0.2
COc1ccc(NC(=O)Nc2ccc3c(c2)C(=O)N([C@H](C)CO)C[C@H](C)[C@H](CN(C)Cc2ccc(C(F)(F)F)cc2)OCCCC[C@@H](C)O3)cc1	/	-25.2	84.0	-0.9
C[C@@H]1CCCCO[C@@H](CN(C)C(=O)Nc2ccc3c(c2)OCO3)[C@@H](C)CN([C@@H](C)CO)C(=O)c2cc(NC(=O)Nc3ccc(F)cc3)ccc2O1	1.7	-82.8*	24.9	-0.4
SMILES	IDH1 R132H inh	Pf Dd2 growth	T cruzi growth	KDM4C inh
C[C@H](CO)N1C[C@H](C)[C@H](CN(C)Cc2ccc(C(F)(F)F)cc2)OCCCC[C@H](C)Oc2ccc(NS(C)(=O)=O)cc2C1=O	-5.1	-10.2	-58.9	-0.1
C[C@@H]1CN([C@H](C)CO)S(=O)(=O)c2ccc(C#CCC3CCCC3)cc2O[C@H]1CN(C)C	-1.4	-21.7	41.2	-1.2
COc1ccc(CN2CC3(C2)CN(C(=O)CN(C)C)[C@@H](CO)c2[nH]c4cc(OC)ccc4c23)cc1	/	-85.9*	/	-1.3
O=C(CSc1nc2ccccc2[nH]1)Nc1ccccc1-c1ccccc1	-0.4	/	/	/
COc1cc(C2C3=C(CC(C)(C)CC3=O)Nc3ncnn32)ccc1OCC(=O)N1CCOCC1 (configuration not stated)	1.5	/	/	/
CCc1cnc(N2[C@H](CO)[C@H](c3ccc(C#CC(C)C)cc3)[C@@H]2C#N)s1	/	2.2	89.4	1.7
C[C@H]1CN([C@@H](C)CO)C(=O)c2c(c3ccccc3n2C)-c2ccccc2CO[C@@H]1CN(C)C(=O)Nc1cccc(C(F)(F)F)c1	/	-94.4*	/	-4.4
COc1cc(S(=O)(=O)NCCc2ccccc2)c(OC)cc1Br	0.6	/	/	/
C[C@H](CO)N1C[C@H](C)[C@@H](CN(C)S(=O)(=O)c2ccc(Cl)cc2)OCc2ccccc2-c2c(n(C)c3ccccc23)C1=O	/	-85.2*	80.6	-1.2
COc1ccc(S(=O)(=O)N(C)C[C@H]2OCCCC[C@@H](C)Oc3ccc(NC(=O)c4ccccc4)cc3C(=O)N([C@@H](C)CO)C[C@@H]2C)cc1	/	-83.1*	90.9	15.8
Cc1ccc(S(=O)(=O)N[C@H]2CC[C@H](CCNC(=O)C3CCCCC3)O[C@H]2CO)cc1	66.9*	5.3	2.6	71.6*
COc1ccc(S(=O)(=O)N(CC(N)=O)c2ccc(C)cc2)cc1Br	0.1	/	/	/
CS(=O)(=O)N(CC(=O)NC1CCCCC1)c1cc(Cl)c(Cl)cc1Cl	-0.3	/	/	/
CCn1c2ccccc2c2cc(NC(=O)CCN3C(=O)c4ccccc4C3=O)ccc21	0.0	/	/	/
Cc1noc(C)c1S(=O)(=O)Nc1ccc2c(c1)C(=O)N([C@H](C)CO)C[C@@H](C)[C@@H](CN(C)C(=O)NC1CCCCC1)OCCCC[C@@H](C)O2	/	-83.9*	-55.1	-2.0
C[C@@H]1CCCCO[C@H](CN(C)C(=O)c2ccccc2)[C@@H](C)CN([C@@H](C)CO)C(=O)c2cc(NC(=O)Nc3ccc4c(c3)OCO4)ccc2O1	0.6	-81.3*	35.7	0.2
COc1ccc(-c2ccccc2[C@H]2[C@@H](C#N)N(C(=O)NC3CCCCC3)[C@H]2CO)cc1	/	-89.8*	/	-1.0
C[C@H]1CN([C@@H](C)CO)S(=O)(=O)c2ccc(C#Cc3ccccc3)cc2O[C@H]1CN(C)C(=O)Cc1ccccn1	-0.7	-85.8*	69.1	0.7
